Experimental data: ChEMBL document CHEMBL4152240, “Synthesis, cytotoxicity and structure-activity relationship of indolizinoquinolinedione derivatives as DNA topoisomerase IB catalytic inhibitors” (2018)
Active and inactive are the calls of the source. No cut-off for these calls is given here.

How the values were obtained:
[1] = molecular target: T1, Topoisomerase I (Bos taurus) (UniProt Q2HPH0); assay: Inhibition of calf thymus TOP1-mediated relaxation of supercoiled pBR322 DNA at 125 uM after 30 mins by agarose gel electrophoresis relative to control
T1 sequence (whole entry): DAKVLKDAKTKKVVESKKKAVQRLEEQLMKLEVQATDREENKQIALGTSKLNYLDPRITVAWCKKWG
In short: (§1)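 0.5 µg supercoiled pBR322 in buffer (10 mM Tris-HCl pH 7.5, 50 mM KCl, 5 mM MgCl2, BSA, DTT) with 1 unit calf thymus TOP1, with or without compound (0.2-125 µM), 30 min at 37 C. Run on 0.8% agarose/TBE at 4.6 V/cm for 1.5 h, gel red stained. Activity graded in bands (e.g. +++ 81-120%). At least two independent repeats.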

CCRF-CEM = assay: Cytotoxicity against human CCRF-CEM cells assessed as growth inhibition after 72 hrs by MTT assay; assay type: functional
In short: (§2)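 Five-dose MTT growth assay, compounds predissolved in DMSO, 72 h exposure at 37 C. Cells kept in RPMI-1640 or DMEM, 37 C, 5% CO2, passage 3-6. MTT (1 mg/mL in PBS) added for 4 h, formazan dissolved in DMSO, OD 570 nm. GI50 (50% growth inhibition) by nonlinear regression. Means ± SD, at least three repeats.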

A549 = assay: Cytotoxicity against human A549 cells assessed as growth inhibition after 72 hrs by MTT assay; assay type: functional; settings: A549, 72 h; in short: as §2
Huh-7 = assay: Cytotoxicity against human HuH7 cells assessed as growth inhibition after 72 hrs by MTT assay; assay type: functional; settings: Huh-7, 72 h; in short: as §2
DU-145 = assay: Cytotoxicity against human DU145 cells assessed as growth inhibition after 72 hrs by MTT assay; assay type: functional; settings: DU-145, 72 h; in short: as §2
[2] = Cytotoxicity against human RC0.1 cells assessed as growth inhibition after 72 hrs by MTT assay; assay type: functional
[3] = molecular target: T1, Topoisomerase I (Bos taurus); settings: 0.2 to 1 uM
[4] = molecular target: T1, Topoisomerase I (Bos taurus); assay: Inhibition of calf thymus TOP1-mediated relaxation of supercoiled pBR322 DNA at 25 uM after 30 mins by agarose gel electrophoresis relative to camptothecin; in short: as §1
[5] = molecular target: T1, Topoisomerase I (Bos taurus); assay: Inhibition of calf thymus TOP1-mediated relaxation of supercoiled pBR322 DNA after 30 mins by agarose gel electrophoresis; in short: as §1
DNA [6] = assay: Induction of unwinding effect of Escherichia coli relaxed pBR322 DNA at 1 to 9 uM preincubated with DNA for 10 mins followed by excess calf thymus TOP1 addition and measured after 30 mins by agarose gel electrophoresis; assay type: nucleic-acid assay
In short: (§3)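 Compound (1, 3, 9 µM) preincubated with pBR322 DNA, supercoiled or relaxed, at room temperature for 10 min. Excess TOP1 then added and incubated 30 min at 37 C. Stopped with SDS/proteinase K. Ethidium bromide (0.3-1.2 mg/L) as positive control. Run on 0.8% agarose in TBE at 4.6 V/cm for 1.5 h, stained with gel red, UV visualized.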

DNA [7] = assay: Induction of unwinding effect of Escherichia coli supercoiled pBR322 DNA at 1 to 9 uM preincubated with DNA for 10 mins followed by excess calf thymus TOP1 addition and measured after 30 mins by agarose gel electrophoresis; assay type: nucleic-acid assay; in short: as §3
HCT-116 [8] = assay: Cytotoxicity against human HCT116 cells assessed as growth inhibition after 72 hrs by MTT assay; assay type: functional; settings: HCT-116, 72 h; in short: as §2
MCF7 = assay: Cytotoxicity against human MCF7 cells assessed as growth inhibition after 72 hrs by MTT assay; assay type: functional; settings: MCF7, 72 h
In short: (§4)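 MTT growth assay in drug-resistant sublines and parental lines. HCT116-siTop1 was made by transfecting HCT116 with shRNA vectors expressing TOP1 siRNA. MCF-7, HepG2 and their ADR-resistant lines were gifts. Five-dose DMSO-predissolved compounds for 72 h at 37 C, then MTT 4 h, DMSO solubilization, OD 570 nm. GI50 by nonlinear regression. At least three repeats.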

HepG2 = assay: Cytotoxicity against human HepG2 cells assessed as growth inhibition after 72 hrs by MTT assay; assay type: functional; settings: HepG2, 72 h; in short: as §4
HCT-116 [9] = assay: Cytotoxicity against human HCT116 cells expressing TOP1 siRNA assessed as growth inhibition after 72 hrs by MTT assay; assay type: functional; settings: HCT-116, 72 h; in short: as §4
NCI/ADR-RES = assay: Cytotoxicity against human MCF7/ADR cells assessed as growth inhibition after 72 hrs by MTT assay; assay type: functional; in short: as §4
[10] = Cytotoxicity against human HepG2/ADR cells assessed as growth inhibition after 72 hrs by MTT assay; assay type: functional; settings: HepG2, 72 h; in short: as §4
[11] = Resistance ratio of GI50 for human HCT116 cells expressing TOP1 siRNA to GI50 for human HCT116 cells; assay type: functional
In short: (§5)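 Resistance ratio: the GI50 in the resistant or TOP1-knockdown subline divided by the GI50 in the matching parental line.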

[12] = Resistance ratio of GI50 for human RC0.1 cells to GI50 for human DU145 cells; assay type: functional
[13] = Resistance ratio of GI50 for human MCF7/ADR cells to GI50 for human MCF7 cells; assay type: functional; in short: as §5
[14] = Resistance ratio of GI50 for human HepG2/ADR cells to GI50 for human HepG2 cells; assay type: functional; in short: as §5
HCT-116 [15] = assay: Induction of apoptosis in human HCT116 cells assessed as early apoptotic cells at 1 uM after 12 hrs by annexin V-FITC/propidium iodide staining-based flow cytometric method (reference value: 0.47 to 1.19%); assay type: functional
HCT-116 [16] = assay: Induction of apoptosis in human HCT116 cells assessed as late apoptotic cells at 1 uM after 12 hrs by annexin V-FITC/propidium iodide staining-based flow cytometric method (reference value: 0.34 to 0.81%); assay type: functional
HCT-116 [17] = assay: Induction of apoptosis in human HCT116 cells assessed as viable cells at 1 uM after 12 hrs by annexin V-FITC/propidium iodide staining-based flow cytometric method (reference value: 97.60 to 98.95%); assay type: functional; settings: HCT-116, 12 h, read-out: Activity
HCT-116 [18] = assay: Induction of apoptosis in human HCT116 cells assessed as early apoptotic cells at 3 uM after 12 hrs by annexin V-FITC/propidium iodide staining-based flow cytometric method (reference value: 0.47 to 1.19%); assay type: functional
HCT-116 [19] = assay: Induction of apoptosis in human HCT116 cells assessed as late apoptotic cells at 3 uM after 12 hrs by annexin V-FITC/propidium iodide staining-based flow cytometric method (reference value: 0.34 to 0.81%); assay type: functional
HCT-116 [20] = assay: Induction of apoptosis in human HCT116 cells assessed as viable cells at 3 uM after 12 hrs by annexin V-FITC/propidium iodide staining-based flow cytometric method (reference value: 97.60 to 98.95%); assay type: functional; settings: HCT-116, 12 h, read-out: Activity
HCT-116 [21] = assay: Induction of apoptosis in human HCT116 cells assessed as early apoptotic cells at 9 uM after 12 hrs by annexin V-FITC/propidium iodide staining-based flow cytometric method (reference value: 0.47 to 1.19%); assay type: functional
HCT-116 [22] = assay: Induction of apoptosis in human HCT116 cells assessed as late apoptotic cells at 9 uM after 12 hrs by annexin V-FITC/propidium iodide staining-based flow cytometric method (reference value: 0.34 to 0.81%); assay type: functional
HCT-116 [23] = assay: Induction of apoptosis in human HCT116 cells assessed as viable cells at 9 uM after 12 hrs by annexin V-FITC/propidium iodide staining-based flow cytometric method (reference value: 97.60 to 98.95%); assay type: functional; settings: HCT-116, 12 h, read-out: Activity
HCT-116 [24] = assay: Induction of apoptosis in human HCT116 cells after 12 hrs by annexin V-FITC/propidium iodide staining-based flow cytometric method; assay type: functional, cell-based
DNA [25] = assay: Induction of unwinding effect of Escherichia coli supercoiled pBR322 DNA at 0.3 to 1.2 mg/L preincubated with DNA for 10 mins followed by excess calf thymus TOP1 addition and measured after 30 mins by agarose gel electrophoresis; assay type: nucleic-acid assay
In short: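 Supercoiled or relaxed pBR322 DNA was preincubated with ethidium bromide (0.3, 0.6, 1.2 mg/L, positive control) for 10 min at room temperature. Excess TOP1 was then added for 30 min at 37 °C. The reaction was stopped with SDS/proteinase K, run on 0.8% agarose in TBE at 4.6 V/cm for 1.5 h, then gel-red stained and UV imaged.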

SMILES: CC[C@@]1(O)C(=O)OCc2c1cc1n(c2=O)Cc2cc3ccccc3nc2-1 [CAMPTOTHECIN]
- inhibition [1]: 58%
- GI50 (CCRF-CEM): 2 nM
- GI50 (A549): 3 nM
- GI50 (Huh-7): 6 nM
- GI50 (DU-145): 19 nM
- GI50 [2]: 7.53 µM
- inhibition [3]: Active

SMILES: O=C1c2cccnc2C(=O)c2c1c(C(=O)OCCN1CCCC1)c1c(F)cccn21
- inhibition [4]: > 121%
- inhibition [5]: Dose-dependent effect
- inhibition [1]: 100%
- Activity (DNA [6]): inactive
- Activity (DNA [7]): inactive
- GI50 (HCT-116 [8]): 23 nM
- GI50 (CCRF-CEM): 790 nM
- GI50 (A549): 60 nM
- GI50 (Huh-7): 120 nM
- GI50 (DU-145): 82 nM
- GI50 (MCF7): 89 nM
- GI50 (HepG2): 51 nM
- GI50 (HCT-116 [9]): 150 nM
- GI50 [2]: 2.94 µM
- GI50 (NCI/ADR-RES): 97 nM
- GI50 [10]: 380 nM
- RatioGI50 [11]: 6.5
- RatioGI50 [12]: 36.8
- RatioGI50 [13]: 1.1
- RatioGI50 [14]: 7.5
- Activity (HCT-116 [15]): 0.79%
- Activity (HCT-116 [16]): 1.17%
- viability at 1 µM (HCT-116 [17]): 97.7%
- Activity (HCT-116 [18]): 1.69%
- Activity (HCT-116 [19]): 8.5%
- viability at 3 µM (HCT-116 [20]): 86%
- Activity (HCT-116 [21]): 10.17%
- Activity (HCT-116 [22]): 32.1%
- viability at 9 µM (HCT-116 [23]): 51.3%
- Activity (HCT-116 [24]): Dose-dependent effect

SMILES: CC[n+]1c(-c2ccccc2)c2cc(N)ccc2c2ccc(N)cc21
- Activity (DNA [25]): Active
